Legend:
HCT-116 = experiment: Antiproliferative activity against human HCT116 cells harboring PI3CA H1047R mutant after 72 hrs by MTT assay; type: functional, cell-based; conditions: HCT-116, 72 h
Outline: (§1)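 Cells were grown as monolayers in DMEM + 10% FBS at 37 °C, 5% CO2, and seeded at 3000-5000/well, 24 h before dosing. They were exposed 72 h to final 10.0, 5.0, 1.0 and 0.5 μM. MTT (5 mg/mL in PBS) was then added for 4 h at 37 °C, formazan dissolved in DMSO and read at 570 nm. Three experiments in triplicate; IC50 derived from inhibition ratios.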

MCF7 = experiment: Antiproliferative activity against human MCF7 cells harboring PI3CA E545K mutant after 72 hrs by MTT assay; type: functional, cell-based; conditions: MCF7, 72 h; outline: as §1
[1] = target: PI3-kinase p110-alpha/p85-alpha (Homo sapiens) (UniProt P27986+P42336); experiment: Ratio of BEZ235 IC50 to compound IC50 for P110alpha/p85alpha (unknown origin) using L-alpha-phosphatidylinositol as substrate after 40 mins by ATP depletion assay; type: protein-complex assay
Mus musculus = experiment: Toxicity in mouse S180 cells homografted mouse assessed as reduction of body weight at 20 to 40 mg/kg, po qd for 8 days; type: organism-based; conditions: in vivo, 192 h
Outline: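 S-180 sarcoma-bearing mice (3×10^6 cells s.c., flank; 8 per group) given oral doses once daily for 8 days in DMSO:PEG400:5% glucose injection (1:7:2, v/v/v), starting the day after implantation; solvent-only group as control. Body weight recorded daily through sacrifice on Day 9.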

CCRF S-180 [2] = experiment: Anticancer activity against mouse S180 cells homografted in mouse assessed as tumor growth inhibition at 20 mg/kg, po qd for 8 days measured on day 9 post dose relative to vehicle-treated control; type: functional; conditions: CCRF S-180, po, read-out: TGI
Outline: (§2)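 3×10^6 S-180 cells injected s.c. into mouse flank (mice 19.5 ± 1.8 g); randomized, 8 per group. Dosing began next day, oral once daily for 8 days in DMSO:PEG400:5% glucose injection (1:7:2, v/v/v); vehicle group got equal solvent volume. Mice sacrificed Day 9, tumors weighed, and tumor-weight inhibitory ratio calculated versus solvent group.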

[3] = target: PI3-kinase p110-alpha/p85-alpha (Homo sapiens, UniProt P42336); experiment: Inhibition of P110alpha/p85alpha (unknown origin) using L-alpha-phosphatidylinositol as substrate after 40 mins by ATP depletion assay; type: protein-complex assay
[4] = target: PI3-kinase subunit gamma/Phosphoinositide 3-kinase regulatory subunit 5 (Homo sapiens, UniProt P48736); experiment: Inhibition of P110gamma/PIK3R5 (unknown origin) using L-alpha-phosphatidylinositol as substrate after 40 mins by ATP depletion assay; type: protein-complex assay
PI3K p110 beta/p85 alpha = PI3K p110 beta/p85 alpha (Homo sapiens, UniProt P42338); experiment: Inhibition of P110beta/p85alpha (unknown origin) using L-alpha-phosphatidylinositol as substrate after 40 mins by ATP depletion assay; type: protein-complex assay
[5] = target: Serine/threonine-protein kinase mTOR (Homo sapiens, UniProt P42345); experiment: Inhibition of mTOR (unknown origin) using L-alpha-phosphatidylinositol as substrate after 40 mins by ATP depletion assay
CCRF S-180 [6] = experiment: Anticancer activity against mouse S180 cells homografted in mouse assessed as tumor growth inhibition at 40 mg/kg, po qd for 8 days measured on day 9 post dose relative to vehicle-treated control; type: functional; conditions: CCRF S-180, po, read-out: TGI; outline: as §2
[7] = target: PI3-kinase p110-delta/p85-alpha (Homo sapiens, UniProt O00329); experiment: Inhibition of P110delta/p85alpha (unknown origin) using L-alpha-phosphatidylinositol as substrate after 40 mins by ATP depletion assay; type: protein-complex assay
Chain of PI3-kinase p110-delta/p85-alpha (P27986 whole entry): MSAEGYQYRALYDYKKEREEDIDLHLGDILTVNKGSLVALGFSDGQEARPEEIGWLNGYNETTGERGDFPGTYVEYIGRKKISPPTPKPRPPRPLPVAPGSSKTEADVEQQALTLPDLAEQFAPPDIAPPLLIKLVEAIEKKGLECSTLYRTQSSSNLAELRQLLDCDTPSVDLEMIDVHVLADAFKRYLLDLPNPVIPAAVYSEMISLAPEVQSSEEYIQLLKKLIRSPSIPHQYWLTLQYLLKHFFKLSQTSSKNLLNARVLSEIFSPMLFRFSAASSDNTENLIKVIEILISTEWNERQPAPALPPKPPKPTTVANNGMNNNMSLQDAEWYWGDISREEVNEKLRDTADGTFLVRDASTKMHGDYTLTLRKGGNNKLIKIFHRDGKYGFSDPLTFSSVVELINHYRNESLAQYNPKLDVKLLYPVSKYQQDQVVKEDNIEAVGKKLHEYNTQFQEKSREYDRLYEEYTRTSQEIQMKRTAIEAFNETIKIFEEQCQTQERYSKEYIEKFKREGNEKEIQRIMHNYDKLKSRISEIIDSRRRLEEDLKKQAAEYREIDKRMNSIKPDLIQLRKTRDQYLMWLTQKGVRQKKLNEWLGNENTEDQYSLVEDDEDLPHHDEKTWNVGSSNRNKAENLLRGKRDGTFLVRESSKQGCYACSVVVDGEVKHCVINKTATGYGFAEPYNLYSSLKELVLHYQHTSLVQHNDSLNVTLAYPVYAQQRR
Chain of PI3-kinase p110-delta/p85-alpha (O00329 whole entry): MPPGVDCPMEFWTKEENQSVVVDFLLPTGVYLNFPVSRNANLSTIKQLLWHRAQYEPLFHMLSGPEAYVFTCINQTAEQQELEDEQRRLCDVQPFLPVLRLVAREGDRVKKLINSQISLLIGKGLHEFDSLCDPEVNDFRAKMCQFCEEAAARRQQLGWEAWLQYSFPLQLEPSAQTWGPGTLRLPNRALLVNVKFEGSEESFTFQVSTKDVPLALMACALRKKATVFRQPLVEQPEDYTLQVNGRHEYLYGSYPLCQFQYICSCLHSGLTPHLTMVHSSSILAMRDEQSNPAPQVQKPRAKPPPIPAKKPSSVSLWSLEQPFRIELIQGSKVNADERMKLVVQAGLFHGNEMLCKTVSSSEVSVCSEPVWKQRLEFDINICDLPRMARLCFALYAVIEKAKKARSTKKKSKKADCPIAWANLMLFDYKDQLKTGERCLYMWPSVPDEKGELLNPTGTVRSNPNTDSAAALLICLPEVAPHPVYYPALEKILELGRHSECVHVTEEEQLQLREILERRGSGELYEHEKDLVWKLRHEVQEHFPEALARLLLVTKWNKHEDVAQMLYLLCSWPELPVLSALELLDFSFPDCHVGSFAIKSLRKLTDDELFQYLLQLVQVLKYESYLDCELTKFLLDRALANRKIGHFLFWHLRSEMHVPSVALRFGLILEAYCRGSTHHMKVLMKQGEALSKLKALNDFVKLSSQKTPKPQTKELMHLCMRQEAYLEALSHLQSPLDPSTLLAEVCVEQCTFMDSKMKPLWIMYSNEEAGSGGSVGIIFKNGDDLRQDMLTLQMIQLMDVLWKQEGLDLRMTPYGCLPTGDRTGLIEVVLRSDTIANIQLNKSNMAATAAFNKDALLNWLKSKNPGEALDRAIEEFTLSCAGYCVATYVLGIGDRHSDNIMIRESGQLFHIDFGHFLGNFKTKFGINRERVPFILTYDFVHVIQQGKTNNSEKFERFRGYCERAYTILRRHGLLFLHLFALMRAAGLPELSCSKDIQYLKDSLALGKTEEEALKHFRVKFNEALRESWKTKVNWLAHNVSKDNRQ

Chain of PI3K p110 beta/p85 alpha (P27986 whole entry): as the sequence (P27986 whole entry) above
Chain of PI3K p110 beta/p85 alpha (P42338 whole entry): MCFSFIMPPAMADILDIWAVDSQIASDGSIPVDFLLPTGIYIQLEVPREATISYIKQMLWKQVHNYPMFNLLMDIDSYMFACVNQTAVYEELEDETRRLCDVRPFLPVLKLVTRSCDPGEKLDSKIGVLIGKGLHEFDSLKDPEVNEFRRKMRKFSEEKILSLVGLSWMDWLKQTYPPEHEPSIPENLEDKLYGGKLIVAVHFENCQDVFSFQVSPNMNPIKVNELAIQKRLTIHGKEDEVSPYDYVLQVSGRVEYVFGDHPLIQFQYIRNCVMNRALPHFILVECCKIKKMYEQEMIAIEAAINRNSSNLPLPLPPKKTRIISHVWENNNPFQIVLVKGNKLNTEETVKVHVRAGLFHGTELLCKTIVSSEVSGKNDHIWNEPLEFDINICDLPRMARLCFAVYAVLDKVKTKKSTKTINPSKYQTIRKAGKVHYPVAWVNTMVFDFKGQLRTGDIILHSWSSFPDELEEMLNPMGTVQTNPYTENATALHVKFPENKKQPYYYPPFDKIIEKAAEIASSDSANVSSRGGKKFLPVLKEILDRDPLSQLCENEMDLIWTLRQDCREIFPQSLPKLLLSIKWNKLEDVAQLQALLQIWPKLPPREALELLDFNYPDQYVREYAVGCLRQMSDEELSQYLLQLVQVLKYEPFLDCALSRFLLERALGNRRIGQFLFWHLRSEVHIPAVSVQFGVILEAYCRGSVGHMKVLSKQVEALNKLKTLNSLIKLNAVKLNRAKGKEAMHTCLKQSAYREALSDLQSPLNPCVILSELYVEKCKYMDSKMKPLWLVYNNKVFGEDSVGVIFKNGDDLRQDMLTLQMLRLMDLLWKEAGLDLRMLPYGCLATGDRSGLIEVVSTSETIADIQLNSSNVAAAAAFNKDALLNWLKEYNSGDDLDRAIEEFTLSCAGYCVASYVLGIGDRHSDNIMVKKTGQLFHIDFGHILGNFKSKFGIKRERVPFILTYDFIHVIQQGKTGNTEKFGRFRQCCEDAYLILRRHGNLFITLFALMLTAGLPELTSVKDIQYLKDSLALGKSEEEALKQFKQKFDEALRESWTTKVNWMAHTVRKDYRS
Chain of PI3-kinase p110-alpha/p85-alpha (P27986 whole entry): as the sequence (P27986 whole entry) above
Chain of PI3-kinase p110-alpha/p85-alpha (P42336 whole entry): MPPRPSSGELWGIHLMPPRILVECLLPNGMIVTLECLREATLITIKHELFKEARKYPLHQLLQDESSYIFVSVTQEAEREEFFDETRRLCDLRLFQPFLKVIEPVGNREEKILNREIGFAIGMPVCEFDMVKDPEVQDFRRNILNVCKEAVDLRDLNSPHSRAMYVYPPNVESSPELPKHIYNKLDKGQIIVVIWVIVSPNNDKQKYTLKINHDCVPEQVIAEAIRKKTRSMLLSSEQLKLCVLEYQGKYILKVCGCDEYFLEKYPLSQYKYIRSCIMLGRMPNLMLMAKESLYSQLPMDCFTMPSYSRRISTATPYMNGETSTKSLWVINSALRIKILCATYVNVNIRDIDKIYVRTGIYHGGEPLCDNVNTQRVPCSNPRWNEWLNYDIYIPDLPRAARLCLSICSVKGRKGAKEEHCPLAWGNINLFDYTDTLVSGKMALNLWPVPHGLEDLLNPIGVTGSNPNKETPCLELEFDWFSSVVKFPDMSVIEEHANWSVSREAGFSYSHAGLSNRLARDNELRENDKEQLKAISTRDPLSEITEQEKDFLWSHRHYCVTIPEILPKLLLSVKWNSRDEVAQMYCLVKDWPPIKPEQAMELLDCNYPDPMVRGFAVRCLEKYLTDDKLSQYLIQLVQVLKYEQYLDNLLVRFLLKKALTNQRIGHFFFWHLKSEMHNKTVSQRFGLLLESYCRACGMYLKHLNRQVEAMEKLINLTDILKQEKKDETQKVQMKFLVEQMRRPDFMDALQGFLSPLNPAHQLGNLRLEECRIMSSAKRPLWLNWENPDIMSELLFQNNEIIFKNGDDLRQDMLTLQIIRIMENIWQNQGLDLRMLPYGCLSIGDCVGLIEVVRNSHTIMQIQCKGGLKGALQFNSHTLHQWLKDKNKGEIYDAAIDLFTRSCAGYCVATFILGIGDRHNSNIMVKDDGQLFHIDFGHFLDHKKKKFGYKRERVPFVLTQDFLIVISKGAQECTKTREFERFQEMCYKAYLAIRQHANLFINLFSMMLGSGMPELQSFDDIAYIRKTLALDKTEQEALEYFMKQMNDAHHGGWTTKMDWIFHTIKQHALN

| Compound | IC50 (HCT-116) [nM] | IC50 (MCF7) [nM] | also measured |
| --- | --- | --- | --- |
| COc1ncc(-c2ccc3ncn([C@@H]4CCN(CC5CC5)C4)c(=O)c3c2)cc1NS(=O)(=O)c1ccc(F)cc1 | 4880 | 2030 |  |
| COc1ncc(-c2ccc3ncn(Cc4ccccc4)c(=O)c3c2)cc1NS(=O)(=O)c1ccc(F)cc1 | 4740 | 5900 |  |
| COc1ncc(-c2ccc3ncn(C4CCN(CC5CC5)CC4)c(=O)c3c2)cc1NS(=O)(=O)c1ccc(F)cc1 | 1220 | 2260 |  |
| COc1ncc(-c2ccc3ncn(Cc4ccncc4)c(=O)c3c2)cc1NS(=O)(=O)c1ccc(F)cc1 | 2950 | 1840 |  |
| COc1ncc(-c2ccc3ncn(C4CCN(C(C)=O)CC4)c(=O)c3c2)cc1NS(=O)(=O)c1ccc(F)cc1 | 1300 | 2630 |  |
| COc1ncc(-c2ccc3ncn([C@H]4CCN(C(=O)OC(C)(C)C)C4)c(=O)c3c2)cc1NS(=O)(=O)c1ccc(F)cc1 | 660 | 2730 |  |
| COc1ncc(-c2ccc3ncn([C@H]4CCN(C(=O)C5CC5)C4)c(=O)c3c2)cc1NS(=O)(=O)c1ccc(F)cc1 | 710 | 2360 | Ratio IC50 [1]: 10; Activity (Mus musculus): Toxic; inhibition in vivo at 20 mg/kg (CCRF S-180 [2]): 34.5%; IC50 [3]: 7.3 nM; IC50 [4]: 116 nM; IC50 (PI3K p110 beta/p85 alpha): 209 nM; IC50 [5]: 208 nM; inhibition in vivo at 40 mg/kg (CCRF S-180 [6]): 58%; IC50 [7]: 106 nM |
| COc1ncc(-c2ccc3ncn(C4CCN(C(=O)OC(C)(C)C)CC4)c(=O)c3c2)cc1NS(=O)(=O)c1ccc(F)cc1 | 1530 | 4360 |  |
| COc1ncc(-c2ccc3ncn([C@@H]4CCN(C(=O)C5CC5)C4)c(=O)c3c2)cc1NS(=O)(=O)c1ccc(F)cc1 | 6090 | 2260 |  |
| COc1ncc(-c2ccc3ncn([C@H]4CCN(C(=O)C5CCOCC5)C4)c(=O)c3c2)cc1NS(=O)(=O)c1ccc(F)cc1 | 600 | 1620 |  |
| COc1ncc(-c2ccc3ncn(CCN4CCOCC4)c(=O)c3c2)cc1NS(=O)(=O)c1ccc(Cl)cc1 | 2020 | 4140 |  |
| COc1ncc(-c2ccc3ncn([C@H]4CCNC4)c(=O)c3c2)cc1NS(=O)(=O)c1ccc(F)cc1 | 1460 | 2770 |  |
| COc1ncc(-c2ccc3ncn(CCN4CCOCC4)c(=O)c3c2)cc1NS(=O)(=O)c1ccc(F)cc1 | 1820 | 3200 |  |
| CCCCn1cnc2ccc(-c3cnc(OC)c(NS(=O)(=O)c4ccc(F)cc4)c3)cc2c1=O | 4060 | 3930 |  |
| CCN(CC)CCn1cnc2ccc(-c3cnc(OC)c(NS(=O)(=O)c4ccc(F)cc4)c3)cc2c1=O | 1200 | 2340 |  |
| COc1ncc(-c2ccc3ncn(CCN4CCCCC4)c(=O)c3c2)cc1NS(=O)(=O)c1ccc(F)cc1 | 2750 | 2950 |  |

| Compound | IC50 (HCT-116) [nM] | IC50 (MCF7) [nM] | also measured |
| --- | --- | --- | --- |
| Cn1c(=O)n(-c2ccc(C(C)(C)C#N)cc2)c2c3cc(-c4cnc5ccccc5c4)ccc3ncc21 [DACTOLISIB] | 560 | 1090 |  |
| COc1ncc(-c2ccc3ncn([C@H]4CCN(CC5CC5)C4)c(=O)c3c2)cc1NS(=O)(=O)c1ccc(F)cc1 | 670 | 1030 | Ratio IC50 [1]: 10; IC50 [3]: 6.7 nM; IC50 [4]: 181 nM; IC50 (PI3K p110 beta/p85 alpha): 24 nM; IC50 [5]: 114 nM; IC50 [7]: 21 nM |
| COc1ncc(-c2ccc3ncn([C@@H]4CCN(C(C)=O)C4)c(=O)c3c2)cc1NS(=O)(=O)c1ccc(F)cc1 | 4720 | 2450 |  |
| COc1ncc(-c2ccc3ncn(C4CCNCC4)c(=O)c3c2)cc1NS(=O)(=O)c1ccc(F)cc1 | 1150 | 1670 |  |
| COc1ncc(-c2ccc3ncn(-c4ccc(CN5CCN(C)CC5)cc4)c(=O)c3c2)cc1NS(=O)(=O)c1ccc(F)cc1 | 1250 | 4600 |  |
| COc1ncc(-c2ccc3ncn(C4CCN(C(=O)C5CCOCC5)CC4)c(=O)c3c2)cc1NS(=O)(=O)c1ccc(F)cc1 | 960 | 2900 |  |
| COc1ncc(-c2ccc3ncn(CCN4CCCC4)c(=O)c3c2)cc1NS(=O)(=O)c1ccc(F)cc1 | 2640 | 3820 |  |
| COc1ccc(Cn2cnc3ccc(-c4cnc(OC)c(NS(=O)(=O)c5ccc(F)cc5)c4)cc3c2=O)cc1 | 2800 | 3340 |  |
| COc1ncc(-c2ccc3ncn([C@H]4CCN(C(C)=O)C4)c(=O)c3c2)cc1NS(=O)(=O)c1ccc(F)cc1 | 1250 | 2520 |  |
| COc1ncc(-c2ccc3ncn(CCN4CCOCC4)c(=O)c3c2)cc1NS(=O)(=O)c1ccc(C)cc1 | 1350 | 3480 |  |
| COc1ncc(-c2ccc3ncn(Cc4cccnc4)c(=O)c3c2)cc1NS(=O)(=O)c1ccc(F)cc1 | 1290 | 1780 |  |
| CCN(CC)CCn1cnc2ccc(-c3cnc(OC)c(NS(=O)(=O)c4ccc(F)cc4F)c3)cc2c1=O | 1030 | 2590 |  |
| COc1ncc(-c2ccc3ncn(-c4ccc(CN5CCOCC5)cc4)c(=O)c3c2)cc1NS(=O)(=O)c1ccc(F)cc1 | 1420 | 3490 |  |
| COc1ncc(-c2ccc3ncn(CCN4CCN(C)CC4)c(=O)c3c2)cc1NS(=O)(=O)c1ccc(F)cc1 | 1450 | 3000 |  |
| COc1ncc(-c2ccc3ncn(C4CCN(C(=O)C5CC5)CC4)c(=O)c3c2)cc1NS(=O)(=O)c1ccc(F)cc1 | 1350 | 2730 |  |
| COc1ncc(-c2ccc3ncn(CCN(C)C)c(=O)c3c2)cc1NS(=O)(=O)c1ccc(F)cc1 | 2690 | 3720 |  |

Source: ChEMBL document CHEMBL4000150, “Synthesis and antitumor activity evaluation of PI3K inhibitors containing 3-substituted quinazolin-4(3H)-one moiety” (Bioorg Med Chem, 2015)
